# Measurements reported in ChEMBL document CHEMBL1145445, “Dual aromatase-steroid sulfatase inhibitors” (J Med Chem, 2007).
# pIC50: −log10 of the molar value.
# How the values were obtained:
# Rattus norvegicus [1] = assay: Inhibition of steroid sulfatase in Wistar rat liver at 10 mg/kg, po after 3 hrs; format: functional
# Summary of the method: (§1)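 Female Wistar rats were primed with a single sc injection of PMSG (200 IU). Three days later they were dosed once orally at 10 mg/kg in THF/propylene glycol (10:90). Liver was collected 3 or 24 h after dosing and STS activity assayed. Results are expressed against activity in untreated animals, mean ± SE, n = 3.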
# Rattus norvegicus [2] = assay: Inhibition of aromatase in Wistar rat assessed as reduction of PMSG-stimulated plasma estradiol level at 10 mg/kg, po after 24 hrs; format: functional
# Summary of the method: (§2)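 Female Wistar rats got a single sc injection of PMSG (200 IU). Three days later they received a single oral 10 mg/kg dose in THF/propylene glycol (10:90). Plasma estradiol was measured by radioimmunoassay at 3 or 24 h. Results are % inhibition of PMSG-stimulated estradiol, mean ± SE, n = 3, by Student's t test.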
# Rattus norvegicus [3] = assay: Inhibition of steroid sulfatase in Wistar rat assessed as liver STS activity at 10 mg/kg, po after 24 hrs
# Rattus norvegicus [4] = assay: Inhibition of steroid sulfatase in Wistar rat assessed as liver STS activity at 10 mg/kg, po after 3 hrs
# Rattus norvegicus [5] = assay: Inhibition of aromatase in Wistar rat assessed as reduction of PMSG-stimulated plasma estradiol level at 10 mg/kg, po after 3 hrs; format: functional; summary of the method: as §2
# Rattus norvegicus [6] = assay: Inhibition of steroid sulfatase in Wistar rat liver at 10 mg/kg, po; format: functional; summary of the method: as §1
# Steryl-sulfatase = molecular target: T1, Steryl-sulfatase (Homo sapiens, UniProt P08842); assay: Inhibition of steroid sulfatase in JEG3 cell membrane; format: cell-based, JEG-3
# T1 sequence (P08842 whole entry): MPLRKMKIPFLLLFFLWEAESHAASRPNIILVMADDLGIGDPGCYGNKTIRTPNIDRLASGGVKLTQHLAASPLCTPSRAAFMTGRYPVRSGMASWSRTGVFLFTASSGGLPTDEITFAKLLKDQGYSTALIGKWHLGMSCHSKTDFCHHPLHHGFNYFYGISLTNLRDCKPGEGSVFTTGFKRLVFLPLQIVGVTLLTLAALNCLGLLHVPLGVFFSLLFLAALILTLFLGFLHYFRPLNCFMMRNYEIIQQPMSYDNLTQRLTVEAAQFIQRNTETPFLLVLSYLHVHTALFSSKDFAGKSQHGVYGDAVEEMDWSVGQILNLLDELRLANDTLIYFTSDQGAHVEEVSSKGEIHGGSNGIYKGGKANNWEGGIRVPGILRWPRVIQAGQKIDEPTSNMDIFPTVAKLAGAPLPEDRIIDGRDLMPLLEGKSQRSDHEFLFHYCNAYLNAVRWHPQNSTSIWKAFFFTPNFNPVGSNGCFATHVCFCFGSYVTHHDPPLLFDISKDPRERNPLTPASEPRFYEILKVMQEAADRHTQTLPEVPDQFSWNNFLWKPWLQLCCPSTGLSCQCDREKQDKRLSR
# Aromatase [7] = molecular target: T2, Aromatase (Homo sapiens, UniProt P11511); assay: Inhibition of aromatase in JEG3 cell membrane; format: cell-based, JEG-3
# T2 sequence (P11511 whole entry): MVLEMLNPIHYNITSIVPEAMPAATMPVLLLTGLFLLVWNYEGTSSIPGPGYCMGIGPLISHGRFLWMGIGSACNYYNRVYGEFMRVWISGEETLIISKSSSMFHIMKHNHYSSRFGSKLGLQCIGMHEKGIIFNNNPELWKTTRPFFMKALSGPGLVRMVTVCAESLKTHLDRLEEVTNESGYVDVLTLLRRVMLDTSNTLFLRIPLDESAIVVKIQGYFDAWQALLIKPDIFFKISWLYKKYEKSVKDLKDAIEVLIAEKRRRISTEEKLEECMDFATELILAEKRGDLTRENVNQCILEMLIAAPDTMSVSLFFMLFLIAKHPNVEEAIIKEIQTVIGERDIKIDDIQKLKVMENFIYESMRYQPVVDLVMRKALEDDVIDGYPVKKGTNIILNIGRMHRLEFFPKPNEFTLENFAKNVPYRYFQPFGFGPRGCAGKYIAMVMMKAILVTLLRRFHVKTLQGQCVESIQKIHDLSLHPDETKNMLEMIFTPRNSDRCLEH
# Aromatase [8] = molecular target: T2, Aromatase; assay: Inhibition of aromatase in JEG3 cell membrane at 1 uM; format: cell-based; conditions: JEG-3, human; read-out: Activity
compound,measurement,setting,value
N#Cc1ccc(N(Cc2ccc(OS(N)(=O)=O)c(Br)c2)n2cnnc2)cc1,inhibition in vivo at 10 mg/kg,Rattus norvegicus [1],100%
same,inhibition in vivo at 10 mg/kg,Rattus norvegicus [2],85%
same,inhibition in vivo at 10 mg/kg,Rattus norvegicus [3],72%
same,inhibition in vivo at 10 mg/kg,Rattus norvegicus [4],98%
same,inhibition in vivo at 10 mg/kg,Rattus norvegicus [5],100%
same,inhibition in vivo at 10 mg/kg,Rattus norvegicus [6],100%
COc1cc(CN(c2ccc(C#N)cc2)n2cnnc2)ccc1OS(N)(=O)=O,pIC50,Steryl-sulfatase,6.42
same,pIC50,Aromatase [7],7.38
N#Cc1ccc(N(Cc2ccc(OS(N)(=O)=O)c(C#N)c2)n2cnnc2)cc1,pIC50,Steryl-sulfatase,< 5.00
same,pIC50,Aromatase [7],7.57
N#Cc1ccc(N(Cc2ccc(O)c(I)c2)n2cnnc2)cc1,pIC50,Aromatase [7],9.48
COc1cc(CN(c2ccc(C#N)cc2)n2cnnc2)ccc1O,pIC50,Aromatase [7],8.55
N#Cc1ccc(N(Cc2ccc(O)c(C#N)c2)n2cnnc2)cc1,pIC50,Aromatase [7],7.62
N#Cc1ccc(N(Cc2ccc(O)c(C(F)(F)F)c2)n2cnnc2)cc1,pIC50,Aromatase [7],9.06
N#Cc1ccc(N(Cc2cc(Cl)c(O)c(Cl)c2)n2cnnc2)cc1,pIC50,Aromatase [7],8.12
N#Cc1ccc(N(Cc2c(F)c(F)c(O)c(F)c2F)n2cnnc2)cc1,pIC50,Aromatase [7],6.80
N#Cc1ccc(N(Cc2ccc(F)c(OS(N)(=O)=O)c2)n2cnnc2)cc1,inhibition in vivo at 10 mg/kg,Rattus norvegicus [1],100%
same,inhibition in vivo at 10 mg/kg,Rattus norvegicus [2],20%
same,inhibition in vivo at 10 mg/kg,Rattus norvegicus [3],33%
same,inhibition in vivo at 10 mg/kg,Rattus norvegicus [4],98%
same,inhibition in vivo at 10 mg/kg,Rattus norvegicus [5],82%
N#Cc1ccc(N(Cc2ccc(Br)c(OS(N)(=O)=O)c2)n2cnnc2)cc1,pIC50,Steryl-sulfatase,< 5.00
COc1ccc(CN(c2ccc(C#N)cc2)n2cnnc2)cc1OS(N)(=O)=O,pIC50,Steryl-sulfatase,< 5.00
N#Cc1ccc(N(Cc2ccc(Cl)c(O)c2)n2cnnc2)cc1,pIC50,Aromatase [7],9.74
N#Cc1ccc(N(Cc2ccc(Br)c(O)c2)n2cnnc2)cc1,pIC50,Aromatase [7],9.30
N#Cc1ccc(N(Cc2ccc(C(F)(F)F)c(O)c2)n2cnnc2)cc1,pIC50,Aromatase [7],9.40
COc1ccc(CN(c2ccc(C#N)cc2)n2cnnc2)cc1O,pIC50,Aromatase [7],8.92
COc1cc(CN(c2ccc(C#N)cc2)n2cnnc2)cc(Cl)c1O,pIC50,Aromatase [7],9.29
N#Cc1ccc(N(Cc2cccc(O)c2)n2cnnc2)cc1,pIC50,Aromatase [7],8.55
N#Cc1ccc(N(Cc2ccc(F)c(O)c2)n2cnnc2)cc1,pIC50,Aromatase [7],9.22
N#Cc1ccc(N(Cc2ccc(OS(N)(=O)=O)c(I)c2)n2cnnc2)cc1,pIC50,Steryl-sulfatase,6.72
same,pIC50,Aromatase [7],8.82
COc1cc(CN(c2ccc(C#N)cc2)n2cnnc2)cc(Cl)c1OS(N)(=O)=O,pIC50,Steryl-sulfatase,6.27
same,pIC50,Aromatase [7],8.54
N#Cc1ccc(N(Cc2ccc(OS(N)(=O)=O)cc2)n2cnnc2)cc1,inhibition at 1 µM,Aromatase [8],63.4%
NS(=O)(=O)Oc1ccc2c3c(c(=O)oc2c1)CCCCC3 [IROSUSTAT],inhibition in vivo at 10 mg/kg,Rattus norvegicus [3],97%
same,inhibition in vivo at 10 mg/kg,Rattus norvegicus [4],100%
N#Cc1ccc(C(c2ccc(C#N)cc2)n2cncn2)cc1 [LETROZOLE],inhibition in vivo at 10 mg/kg,Rattus norvegicus [2],100%
same,inhibition in vivo at 10 mg/kg,Rattus norvegicus [3],6%
same,inhibition in vivo at 10 mg/kg,Rattus norvegicus [4],3%
same,inhibition in vivo at 10 mg/kg,Rattus norvegicus [5],100%
